Source: ChEMBL document CHEMBL2417372, “Design, synthesis, and mechanism of action of 2-(3-hydroxy-5-methoxyphenyl)-6-pyrrolidinylquinolin-4-one as a potent anticancer lead” (Bioorg Med Chem Lett, 2013)

Key:
K562 = assay: Cytotoxicity against human K562 cells after 48 hrs; assay type: functional; conditions: K562, 48 h
Detroit 551 = assay: Cytotoxicity against human Detroit 551 cells after 48 hrs; assay type: cell-based; conditions: Detroit 551, 48 h
Summary of the method: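 MTT viability assay on log-phase cells at 37 °C, exposed to compound or DMSO vehicle for 48 h. MTT (1 mg/mL in PBS) was then added for 2 h, and absorbance was read at 570 nm with 630 nm correction. IC50 is the concentration giving 50% proliferation inhibition. Cells were cultured in 5% CO2: HL-60 in RPMI-1640 with 10% FBS; Hep3B in DMEM/F12 with 10% FBS; Detroit 551 in DMEM with 10% FBS.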

PC-3 = assay: Cytotoxicity against human PC3 cells after 48 hrs; assay type: functional; conditions: PC-3, 48 h
NCI-H522 = assay: Cytotoxicity against human NCI-H522 cells after 48 hrs by MTT assay; assay type: functional, cell-based; conditions: NCI-H522, 48 h
MOLT-4 = assay: Cytotoxicity against human MOLT4 cells after 48 hrs; assay type: functional; conditions: MOLT-4, 48 h
OVCAR-3 = assay: Cytotoxicity against human OVCAR3 cells after 48 hrs; assay type: functional; conditions: OVCAR-3, 48 h
[1] = Cytotoxicity against human EKVX cells after 48 hrs; assay type: functional
Summary of the method: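 Tested in the NCI-60 human cancer cell line panel. Results are given as log concentrations: GI50 reduced cell growth to 50% […], TGI caused total growth inhibition, and LC50 killed 50% of the test population.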

M14 = assay: Cytotoxicity against human M14 cells after 48 hrs; assay type: functional; conditions: M14, 48 h
HCT-116 = assay: Cytotoxicity against human HCT116 cells after 48 hrs; assay type: functional; conditions: HCT-116, 48 h
Malme-3M = assay: Cytotoxicity against human MALME-3M cells after 48 hrs; assay type: functional
LOX IMVI = assay: Cytotoxicity against human LOXIMVI cells after 48 hrs; assay type: functional
HT-29 = assay: Cytotoxicity against human HT-29 cells after 48 hrs; assay type: functional; conditions: HT-29, 48 h
SK-MEL-5 = assay: Cytotoxicity against human SK-MEL-5 cells after 48 hrs; assay type: functional; conditions: SK-MEL-5, 48 h
A498 = assay: Cytotoxicity against human A498 cells after 48 hrs; assay type: functional; conditions: A498, 48 h
RXF 393 = assay: Cytotoxicity against human RXF393 cells after 48 hrs; assay type: functional; conditions: RXF 393, 48 h
SR = assay: Cytotoxicity against human SR cells after 48 hrs; assay type: functional
ACHN = assay: Cytotoxicity against human ACHN cells after 48 hrs; assay type: functional
SNB-75 = assay: Cytotoxicity against human SNB75 cells after 48 hrs; assay type: functional; conditions: SNB-75, 48 h
UACC-62 = assay: Cytotoxicity against human UACC62 cells after 48 hrs; assay type: functional; conditions: UACC-62, 48 h
CAKI-1 = assay: Cytotoxicity against human CAKI-1 cells after 48 hrs; assay type: functional; conditions: CAKI-1, 48 h
786-0 = assay: Cytotoxicity against human 786-0 cells after 48 hrs; assay type: functional; conditions: 786-0, 48 h
KM12 = assay: Cytotoxicity against human KM12 cells after 48 hrs; assay type: functional; conditions: KM12, 48 h
OVCAR-8 = assay: Cytotoxicity against human OVCAR8 cells after 48 hrs; assay type: functional; conditions: OVCAR-8, 48 h
SK-MEL-28 = assay: Cytotoxicity against human SK-MEL-28 cells after 48 hrs; assay type: functional; conditions: SK-MEL-28, 48 h
HCC 2998 = assay: Cytotoxicity against human HCC2998 cells after 48 hrs; assay type: functional; conditions: HCC 2998, 48 h
BT-549 = assay: Cytotoxicity against human BT549 cells after 48 hrs; assay type: functional; conditions: BT-549, 48 h
MDA-MB-435 = assay: Cytotoxicity against human MDA-MB-435 cells after 48 hrs; assay type: functional; conditions: MDA-MB-435, 48 h
IGROV-1 = assay: Cytotoxicity against human IGROV1 cells after 48 hrs; assay type: functional; conditions: IGROV-1, 48 h
UACC-257 = assay: Cytotoxicity against human UACC257 cells after 48 hrs; assay type: functional; conditions: UACC-257, 48 h
T47D = assay: Cytotoxicity against human T47D cells after 48 hrs; assay type: functional
HOP-92 = assay: Cytotoxicity against human HOP92 cells after 48 hrs; assay type: functional; conditions: HOP-92, 48 h
[2] = read-out: pLC50 (the source's name) (converted)

Question: What does the source list for `COc1cc(O)cc(-c2cc(=O)c3cc(N4CCCC4)ccc3[nH]2)c1`?
Answer: GI50 (K562): 0.0234 µM; CC50 (K562; [2]): > 100 µM; TGI (K562; read-out: pTGI): > 100 µM; IC50 (Detroit 551): > 50 µM; GI50 (PC-3): 0.0977 µM; CC50 (PC-3; [2]): > 100 µM; TGI (PC-3; read-out: pTGI): > 100 µM; IC50 (NCI-H522): 0.0423 µM; GI50 (MOLT-4): 0.0347 µM; CC50 (MOLT-4; [2]): > 100 µM; TGI (MOLT-4; read-out: pTGI): > 100 µM; GI50 (OVCAR-3; read-out: pGI50 (converted)): 0.0234 µM; CC50 (OVCAR-3; [2]): 6.46 µM; TGI (OVCAR-3; read-out: pTGI (converted)): 0.0891 µM; CC50 [1, 2]: > 100 µM; TGI ([1]; read-out: pTGI): > 100 µM; GI50 (M14): 0.0302 µM; CC50 (M14; [2]): > 100 µM; TGI (M14; read-out: pTGI (converted)): 15.8 µM; GI50 (HCT-116): 0.0355 µM; CC50 (HCT-116; [2]): > 100 µM; TGI (HCT-116; read-out: pTGI): > 100 µM; GI50 (Malme-3M): 0.0257 µM; CC50 (Malme-3M; [2]): > 100 µM; TGI (Malme-3M; read-out: pTGI): > 100 µM; GI50 (LOX IMVI): 0.0324 µM; CC50 (LOX IMVI; [2]): > 100 µM; TGI (LOX IMVI; read-out: pTGI): > 100 µM; GI50 (HT-29): 0.0759 µM; CC50 (HT-29; [2]): > 100 µM; TGI (HT-29; read-out: pTGI): > 100 µM; GI50 (SK-MEL-5): 0.0246 µM; CC50 (SK-MEL-5; [2]): 0.49 µM; TGI (SK-MEL-5; read-out: pTGI (converted)): 0.0661 µM; GI50 (A498): 4.07 µM; CC50 (A498; [2]): > 100 µM; TGI (A498; read-out: pTGI): > 100 µM; GI50 (RXF 393): 0.0407 µM; CC50 (RXF 393; [2]): > 100 µM; TGI (RXF 393; read-out: pTGI (converted)): 24 µM; GI50 (SR): < 0.01 µM; CC50 (SR; [2]): > 100 µM; TGI (SR; read-out: pTGI): > 100 µM; GI50 (ACHN): 0.0776 µM; CC50 (ACHN; [2]): > 100 µM; TGI (ACHN; read-out: pTGI): > 100 µM; GI50 (SNB-75): 0.0347 µM; CC50 (SNB-75; [2]): 77.6 µM; TGI (SNB-75; read-out: pTGI (converted)): 13.2 µM; GI50 (UACC-62): 0.646 µM; CC50 (UACC-62; [2]): > 100 µM; TGI (UACC-62; read-out: pTGI): > 100 µM; GI50 (CAKI-1): 0.0832 µM; CC50 (CAKI-1; [2]): > 100 µM; TGI (CAKI-1; read-out: pTGI): > 100 µM; GI50 (786-0): 0.178 µM; CC50 (786-0; [2]): > 100 µM; TGI (786-0; read-out: pTGI): > 100 µM; GI50 (KM12): 0.0347 µM; CC50 (KM12; [2]): > 100 µM; TGI (KM12; read-out: pTGI): > 100 µM; GI50 (OVCAR-8): 0.0389 µM; CC50 (OVCAR-8; [2]): > 100 µM; TGI (OVCAR-8; read-out: pTGI (converted)): 31.6 µM; GI50 (SK-MEL-28): 0.0741 µM; CC50 (SK-MEL-28; [2]): > 100 µM; TGI (SK-MEL-28; read-out: pTGI): > 100 µM; GI50 (HCC 2998): 0.0457 µM; CC50 (HCC 2998; [2]): > 100 µM; TGI (HCC 2998; read-out: pTGI): > 100 µM; GI50 (BT-549): 0.0372 µM; CC50 (BT-549; [2]): > 100 µM; TGI (BT-549; read-out: pTGI): > 100 µM; GI50 (MDA-MB-435): 0.01 µM; TGI (MDA-MB-435; read-out: pTGI (converted)): 0.0295 µM; GI50 (IGROV-1): 0.363 µM; CC50 (IGROV-1; [2]): > 100 µM; TGI (IGROV-1; read-out: pTGI): > 100 µM; GI50 (UACC-257): 0.708 µM; CC50 (UACC-257; [2]): > 100 µM; TGI (UACC-257; read-out: pTGI): > 100 µM; GI50 (T47D): > 100 µM; CC50 (T47D; [2]): > 100 µM; TGI (T47D; read-out: pTGI): > 100 µM; GI50 (HOP-92): 30.9 µM; CC50 (HOP-92; [2]): > 100 µM; TGI (HOP-92; read-out: pTGI): > 100 µM
